Results gathered from unrelated publications.
Compare with care: the assays were run in different laboratories.
Target: Tyrosine-protein kinase SYK (SYK, Homo sapiens, UniProt P43405)

For `COc1cc2ncnc(Nc3ccc(Oc4ccccc4)cc3C)c2cc1OC`, the inhibition was 1% (enzyme activity, inhibitor; 1 µM).
With `Oc1cccc(-c2nc(N3CCOCC3)c3oc4ncccc4c3n2)c1` the remaining signal was 94.2% (cell-free assay; 0.5 µM).
The remaining activity of `CC(C)(O)[C@H]1CC[C@H](Nc2ccc3ncc(-c4cccc(C(F)(F)F)c4)n3n2)CC1` is reported as 72.3% (enzyme activity, inhibitor; 1 µM).
The remaining signal of `COc1cc2c(Nc3ccc(Br)cc3F)ncnc2cc1OCC1CCN(C)CC1` is reported as 101% (cell-free assay; 0.5 µM).
`CC(=O)N1CCC(c2ccc(C(=O)NC3=NCCN3)cc2C(F)(F)F)CC1` gave a remaining binding of 100% (cell-free assay, competition with immobilised ligand; 1 µM).
`CN(C)C1CCN(CC#Cc2nn(C3CCCC3)c3nc(NCc4ccccc4)ncc23)C1` (centres unmarked) gave an inhibition of 2% (enzyme activity, inhibitor, FRET; 0.1 µM).
`O=C(O)[C@H]1[C@H](Cn2nnc3ccccc3c2=O)CC[C@@H]1C(=O)c1ccc(OCCC2CCOCC2)cc1` has a remaining binding of 76% (cell-free assay, competition with immobilised ligand; 1 µM).
`CCCS(=O)(=O)Nc1ccc(F)c(C(=O)c2c[nH]c3ncc(-c4ccc(Cl)cc4)cc23)c1F` gave an inhibition of less than 10% (enzyme activity, inhibitor; 1 µM).
`Nc1ncnc2occ(-c3ccc(NC(=O)Nc4cc(C(F)(F)F)ccc4F)cc3)c12` has a remaining signal of 2.4% (cell-free assay, inhibitor; 20 µM).
The remaining activity of `Cc1sc(C(=O)NC2COC2)cc1-n1cc(NC(=O)Nc2c(F)cccc2Cl)cn1` is reported as 88.5% (enzyme activity, inhibitor; 10 µM).
`COc1cc(Cl)c(C(=O)N[C@@H](CN[C@H]2CC[C@@H](N)CC2)Cc2ccc(C#N)cc2)cc1-c1ccc(CN[C@H](C)c2ccc(C)cc2)o1` has a remaining activity of 97% (enzyme activity, inhibitor; 1 µM).
`CC(C)(C)c1nc(-c2cccc(NS(=O)(=O)c3c(F)cccc3F)c2F)c(-c2ccnc(N)n2)s1` gave a remaining activity of 111% (enzyme activity, inhibitor, radiometric; 1 µM).
With `Cc1c(C(=O)O)cc(-c2ccc(C3CCNCC3)cc2)c2ccc(-c3ccc(C(F)(F)F)cc3)cc12` the remaining binding was 100% (cell-free assay, competition with immobilised ligand; 1 µM).
The inhibition of `Cc1ccc(Nc2nccc(N(C)c3ccc4c(C)n(C)nc4c3)n2)cc1S(N)(=O)=O` is reported as 88% (enzyme activity, inhibitor; 10 µM).
`CS(=O)(=O)N1CCCC(NC(=O)[C@H](CCC2CCCCC2)NC(=O)c2ccc(CNc3ncnc4c3nnn4-c3ccccc3)cc2)C1` (some centres unmarked) gave a remaining binding of 88% (cell-free assay, competition with immobilised ligand; 0.1 µM).
`Cn1c(=O)n(-c2ccc(C(C)(C)C#N)cc2)c2c3cc(-c4cnc5ccccc5c4)ccc3ncc21` has a remaining activity of 72% (enzyme activity, inhibitor; 10 µM).
`CNc1cccc2cc(C(=O)Nc3ccc(C(=O)O)cc3)c(=O)[nH]c12` has an inhibition of 4% (enzyme activity, inhibitor; 10 µM).
For `O=C(Nc1cnn(-c2csc(C(=O)NC3COC3)c2)c1)Nc1c(F)cccc1Cl`, the remaining activity was 90.3% (enzyme activity, inhibitor; 5 µM).
With `Cn1cc(Cl)c2c(Oc3c(F)cc(Nc4cc(Cl)nc(N)n4)cc3F)ccnc21` the remaining binding was 100% (cell-free assay, competition with immobilised ligand; 0.1 µM).
With `Cc1ccc(NC(=O)c2ccc(C)c(C(F)(F)F)c2)cc1C#Cc1nn(C2CCC(O)CC2)c2ncnc(N)c12` (centres unmarked) the remaining signal was 95% (cell-free assay; 10 µM).
For `FC(F)(F)Oc1cccc(-c2cnc3ccc(-c4ccncc4)nn23)c1`, the activity vs control was 72% (enzyme activity, inhibitor, radiometric; 5 µM).
For `CC(C)(C)C(=O)c1sc(NC2CCCCC2)nc1N`, the remaining activity was 111% (enzyme activity, inhibitor; 10 µM).
`N#CCCc1ccc2c(c1)-c1[nH]c3ccc([N+](=O)[O-])cc3c1CC(=O)N2` has a remaining signal of 58% (cell-free assay; 0.5 µM).
The remaining binding of `CCCOc1ccc([C@H]2[C@H](C(=O)O)[C@@H](c3ccc4c(c3)OCO4)CN2CC(=O)Nc2c(CC)cccc2CC)cc1` is reported as 100% (cell-free assay, competition with immobilised ligand; 1 µM).
`COc1cc(Nc2cnc(C#N)c(O[C@H](C)CN(C)C)n2)ncc1-c1cnn(C)c1` has a remaining activity of 93% (enzyme activity, inhibitor, radiometric; 1 µM).
`Oc1cccc(-c2nc(N3CCOCC3)c3oc4ncccc4c3n2)c1` gave a remaining activity of 69% (enzyme activity, inhibitor; 10 µM).
For `COc1cc(/C=C/C(=O)CC(=O)/C=C/c2ccc(O)c(OC)c2)ccc1O`, the activity vs control was 92% (enzyme activity, inhibitor; 1 µM).
`CNC(=O)c1cc(Oc2ccc(NC(=O)Nc3ccc(Cl)c(C(F)(F)F)c3)cc2)ccn1` gave an inhibition of -6% (enzyme activity, inhibitor; 10 µM).
`CCS(=O)(=O)c1cc2cc(C[C@](O)(CC(C)(C)c3ccc(F)cc3C(N)=O)C(F)(F)F)[nH]c2cn1` has a remaining binding of 100% (cell-free assay, competition with immobilised ligand; 1 µM).
`Cc1ccc(C(=O)NCc2ccsc2)cc1C#Cc1cn(C(C)C)c2ncnc(N)c12` gave an activity vs control of 91% (enzyme activity, inhibitor; 1 µM).
For `CC(C)CC(=O)N1CCc2nc(-c3ccc(Br)cc3)nc(N(C)Cc3ccccc3)c2C1`, the remaining binding was 100% (cell-free assay, competition with immobilised ligand; 0.1 µM).
`CS(=O)(=O)Nc1cccc(-c2csc(NC(=O)CSc3nc4nccnc4c(=O)n3CCc3ccccc3)n2)c1` gave an inhibition of -1% (enzyme activity, inhibitor; 10 µM).
